Key:
[1] = Antitumor activity against human KB3 cells after 96 hrs by MTT assay; type: functional, cell-based; conditions: KB3, 96 h
Procedure, shortened: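 Human KB-3 carcinoma cells exposed to increasing compound concentrations; viability read by MTT colorimetric assay after 96 h. Values are means of triplicate assays, expressed relative to untreated controls.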

SNB-75 = assay: Growth inhibition of human SNB75 cells at 10 uM after 96 hrs by MTT assay; type: functional; set-up: scale not given: the % may be the effect or the level left
MCF7 = assay: Growth inhibition of human MCF7 cells at 10 uM after 96 hrs by MTT assay; type: functional; set-up: scale not given: the % may be the effect or the level left
DU-145 = assay: Growth inhibition of human DU145 cells at 10 uM after 96 hrs by MTT assay; type: functional; set-up: scale not given: the % may be the effect or the level left
HCT-15 = assay: Growth inhibition of human HCT15 cells at 10 uM after 96 hrs by MTT assay; type: functional; set-up: scale not given: the % may be the effect or the level left
HT-29 = assay: Growth inhibition of human HT-29 cells at 10 uM after 96 hrs by MTT assay; type: functional; set-up: scale not given: the % may be the effect or the level left
SK-MEL-5 = assay: Growth inhibition of human SK-MEL-5 cells at 10 uM after 96 hrs by MTT assay; type: functional; set-up: scale not given: the % may be the effect or the level left
LOX IMVI = assay: Growth inhibition of human LOXIMVI cells at 10 uM after 96 hrs by MTT assay; type: functional; set-up: scale not given: the % may be the effect or the level left
RXF 393 = assay: Growth inhibition of human RXF393 cells at 10 uM after 96 hrs by MTT assay; type: functional; set-up: scale not given: the % may be the effect or the level left
OVCAR-3 = assay: Growth inhibition of human OVCAR-3 cells at 10 uM after 96 hrs by MTT assay; type: functional; set-up: scale not given: the % may be the effect or the level left
SF-268 = assay: Growth inhibition of human SF268 cells at 10 uM after 96 hrs by MTT assay; type: functional; set-up: scale not given: the % may be the effect or the level left
HCT-116 = assay: Growth inhibition of human HCT116 cells at 10 uM after 96 hrs by MTT assay; type: functional; set-up: scale not given: the % may be the effect or the level left
T47D = assay: Growth inhibition of human T47D cells at 10 uM after 96 hrs by MTT assay; type: functional; set-up: scale not given: the % may be the effect or the level left
SK-OV-3 = assay: Growth inhibition of human SKOV3 cells at 10 uM after 96 hrs by MTT assay; type: functional; set-up: scale not given: the % may be the effect or the level left
A549 = assay: Growth inhibition of human A549 cells at 10 uM after 96 hrs by MTT assay; type: functional; set-up: scale not given: the % may be the effect or the level left
KM12 = assay: Growth inhibition of human KM12 cells at 10 uM after 96 hrs by MTT assay; type: functional; set-up: scale not given: the % may be the effect or the level left
[2] = Growth inhibition of human RPMI8266 cells at 10 uM after 96 hrs by MTT assay; type: functional; set-up: scale not given: the % may be the effect or the level left
SK-MEL-28 = assay: Growth inhibition of human SK-MEL-28 cells at 10 uM after 96 hrs by MTT assay; type: functional; set-up: scale not given: the % may be the effect or the level left
OVCAR-5 = assay: Growth inhibition of human OVCAR5 cells at 10 uM after 96 hrs by MTT assay; type: functional; set-up: scale not given: the % may be the effect or the level left
SN12C = assay: Growth inhibition of human SN12C cells at 10 uM after 96 hrs by MTT assay; type: functional; set-up: scale not given: the % may be the effect or the level left
SR = assay: Growth inhibition of human SR cells at 10 uM after 96 hrs by MTT assay; type: functional; set-up: scale not given: the % may be the effect or the level left
NCI-H23 = assay: Growth inhibition of human NCI-H23 cells at 10 uM after 96 hrs by MTT assay; type: functional; set-up: scale not given: the % may be the effect or the level left
MOLT-4 = assay: Growth inhibition of human MOLT4 cells at 10 uM after 96 hrs by MTT assay; type: functional; set-up: scale not given: the % may be the effect or the level left
UO-31 = assay: Growth inhibition of human UO31 cells at 10 uM after 96 hrs by MTT assay; type: functional; set-up: scale not given: the % may be the effect or the level left
NCI-H522 = assay: Growth inhibition of human NCI-H522 cells at 10 uM after 96 hrs by MTT assay; type: functional; set-up: scale not given: the % may be the effect or the level left
HOP-92 = assay: Growth inhibition of human HOP92 cells at 10 uM after 96 hrs by MTT assay; type: functional; set-up: scale not given: the % may be the effect or the level left
MDA-MB-435 = assay: Growth inhibition of human MDA-MB-435 cells at 10 uM after 96 hrs by MTT assay; type: functional; set-up: scale not given: the % may be the effect or the level left
OVCAR-8 = assay: Growth inhibition of human OVCAR8 cells at 10 uM after 96 hrs by MTT assay; type: functional; set-up: scale not given: the % may be the effect or the level left
HL-60(TB) = assay: Growth inhibition of human HL-60(TB) cells at 10 uM after 96 hrs by MTT assay; type: functional; set-up: scale not given: the % may be the effect or the level left
SK-MEL-2 = assay: Growth inhibition of human SK-MEL-2 cells at 10 uM after 96 hrs by MTT assay; type: functional; set-up: scale not given: the % may be the effect or the level left
NCI-H460 = assay: Growth inhibition of human NCI-H460 cells at 10 uM after 96 hrs by MTT assay; type: functional; set-up: scale not given: the % may be the effect or the level left
K562 = assay: Growth inhibition of human K562 cells at 10 uM after 96 hrs by MTT assay; type: functional; set-up: scale not given: the % may be the effect or the level left
NCI-H226 = assay: Growth inhibition of human NCI-H226 cells at 10 uM after 96 hrs by MTT assay; type: functional; set-up: scale not given: the % may be the effect or the level left
PC-3 = assay: Growth inhibition of human PC3 cells at 10 uM after 96 hrs by MTT assay; type: functional; set-up: scale not given: the % may be the effect or the level left
SNB-19 = assay: Growth inhibition of human SNB19 cells at 10 uM after 96 hrs by MTT assay; type: functional; set-up: scale not given: the % may be the effect or the level left
SW-620 = assay: Growth inhibition of human SW620 cells at 10 uM after 96 hrs by MTT assay; type: functional; set-up: scale not given: the % may be the effect or the level left
[3] = Growth inhibition of human Hs 578T cells at 10 uM after 96 hrs by MTT assay; type: functional; set-up: scale not given: the % may be the effect or the level left
MDA-MB-231 = assay: Growth inhibition of human MDA-MB-231 cells at 10 uM after 96 hrs by MTT assay; type: functional; set-up: scale not given: the % may be the effect or the level left
SF-295 = assay: Growth inhibition of human SF295 cells at 10 uM after 96 hrs by MTT assay; type: functional; set-up: scale not given: the % may be the effect or the level left
EKVX = assay: Growth inhibition of human EKVX cells at 10 uM after 96 hrs by MTT assay; type: functional; set-up: scale not given: the % may be the effect or the level left
Malme-3M = assay: Growth inhibition of human MALME-3M cells at 10 uM after 96 hrs by MTT assay; type: functional; set-up: scale not given: the % may be the effect or the level left
SF-539 = assay: Growth inhibition of human SF539 cells at 10 uM after 96 hrs by MTT assay; type: functional; set-up: scale not given: the % may be the effect or the level left
COLO 205 = assay: Growth inhibition of human COLO205 cells at 10 uM after 96 hrs by MTT assay; type: functional; set-up: scale not given: the % may be the effect or the level left
M14 = assay: Growth inhibition of human M14 cells at 10 uM after 96 hrs by MTT assay; type: functional; set-up: scale not given: the % may be the effect or the level left
786-0 = assay: Growth inhibition of human 786-0 cells at 10 uM after 96 hrs by MTT assay; type: functional; set-up: scale not given: the % may be the effect or the level left
TK-10 = assay: Growth inhibition of human TK10 cells at 10 uM after 96 hrs by MTT assay; type: functional; set-up: scale not given: the % may be the effect or the level left
ACHN = assay: Growth inhibition of human ACHN cells at 10 uM after 96 hrs by MTT assay; type: functional; set-up: scale not given: the % may be the effect or the level left
OVCAR-4 = assay: Growth inhibition of human OVCAR4 cells at 10 uM after 96 hrs by MTT assay; type: functional; set-up: scale not given: the % may be the effect or the level left
NCI-H322M = assay: Growth inhibition of human NCI-H322M cells at 10 uM after 96 hrs by MTT assay; type: functional; set-up: scale not given: the % may be the effect or the level left
HOP-62 = assay: Growth inhibition of human HOP62 cells at 10 uM after 96 hrs by MTT assay; type: functional; set-up: scale not given: the % may be the effect or the level left
MDA-MB-468 = assay: Growth inhibition of human MDA-MB-468 cells at 10 uM after 96 hrs by MTT assay; type: functional; set-up: scale not given: the % may be the effect or the level left
U-251 = assay: Growth inhibition of human U251 cells at 10 uM after 96 hrs by MTT assay; type: functional; set-up: scale not given: the % may be the effect or the level left
A498 = assay: Growth inhibition of human A498 cells at 10 uM after 96 hrs by MTT assay; type: functional; set-up: scale not given: the % may be the effect or the level left
IGROV-1 = assay: Growth inhibition of human IGROV1 cells at 10 uM after 96 hrs by MTT assay; type: functional; set-up: scale not given: the % may be the effect or the level left
NCI/ADR-RES = assay: Growth inhibition of human NCI/ADR-RES cells at 10 uM after 96 hrs by MTT assay; type: functional; set-up: scale not given: the % may be the effect or the level left
UACC-257 = assay: Growth inhibition of human UACC257 cells at 10 uM after 96 hrs by MTT assay; type: functional; set-up: scale not given: the % may be the effect or the level left
UACC-62 = assay: Growth inhibition of human UACC62 cells at 10 uM after 96 hrs by MTT assay; type: functional; set-up: scale not given: the % may be the effect or the level left
CCRF-CEM = assay: Growth inhibition of human CCRF-CEM cells at 10 uM after 96 hrs by MTT assay; type: functional; set-up: scale not given: the % may be the effect or the level left
HCC 2998 = assay: Growth inhibition of human HCC2998 cells at 10 uM after 96 hrs by MTT assay; type: functional; set-up: scale not given: the % may be the effect or the level left
BT-549 = assay: Growth inhibition of human BT549 cells at 10 uM after 96 hrs by MTT assay; type: functional; set-up: scale not given: the % may be the effect or the level left

C=C(C)[C@H]1CC=C(C)[C@@]2(O)[C@@H]1[C@H](c1ccccc1Br)O[C@@H]2C(=O)OC
IC50 [1]: 5 µM

C=C(C)[C@H]1CC(=O)C(C)=C2[C@@H](C(=O)OCC)O[C@@H](c3cccc(Cl)c3Cl)[C@@H]21
IC50 [1]: 5 µM

C=C(C)[C@H]1CC(=O)C(C)=C2[C@@H](C(=O)OCC)O[C@@H](c3ccc(Cl)cc3Cl)[C@@H]21
Activity (SNB-75): 50.59%
Activity (MCF7): 62.06%
Activity (DU-145): 83.07%
Activity (HCT-15): 71.15%
Activity (HT-29): 66.3%
Activity (SK-MEL-5): 52.4%
Activity (LOX IMVI): 66.98%
Activity (RXF 393): 69.05%
Activity (OVCAR-3): 72.74%
Activity (SF-268): 78.47%
Activity (HCT-116): 42.99%
Activity (T47D): 40.94%
Activity (SK-OV-3): 103.67%
Activity (A549): 41.04%
Activity (KM12): 63.13%
Activity [2]: -4.6%
Activity (SK-MEL-28): 98.82%
Activity (OVCAR-5): 119.16%
Activity (SN12C): 94.13%
Activity (SR): 12.69%
Activity (NCI-H23): 65.8%
Activity (MOLT-4): 17.98%
Activity (UO-31): 121.05%
Activity (NCI-H522): 9.23%
Activity (HOP-92): 49.8%
Activity (MDA-MB-435): 48.5%
Activity (OVCAR-8): 81.47%
Activity (HL-60(TB)): -31.34%
Activity (SK-MEL-2): 39.43%
Activity (NCI-H460): 58.73%
Activity (K562): 25.32%
Activity (NCI-H226): 81.04%
Activity (PC-3): 44.34%
Activity (SNB-19): 89.23%
Activity (SW-620): 72.54%
Activity [3]: 78.32%
Activity (MDA-MB-231): 76.61%
Activity (SF-295): 88.75%
Activity (EKVX): 69.98%
Activity (Malme-3M): 84.13%
Activity (SF-539): 76.69%
Activity (COLO 205): 94.54%
Activity (M14): 78.49%
Activity (786-0): 84.02%
Activity (TK-10): 98.26%
Activity (ACHN): 89.8%
Activity (OVCAR-4): 65.97%
Activity (NCI-H322M): 92.62%
Activity (HOP-62): 84.64%
IC50 [1]: 3 µM
Activity (MDA-MB-468): 13.57%
Activity (U-251): 53.44%
Activity (A498): 82.29%
Activity (IGROV-1): 80.84%
Activity (NCI/ADR-RES): 74.31%
Activity (UACC-257): 51.65%
Activity (UACC-62): 45.44%
Activity (CCRF-CEM): 19.48%
Activity (HCC 2998): 107.11%
Activity (BT-549): 41.32%

C=C(C)[C@H]1CC=C(C)[C@H]2[C@@H]1[C@H](c1ccccc1Br)O[C@@H]2C(=O)OCC
IC50 [1]: > 100 µM

— ChEMBL document CHEMBL1153726, “Synthesis and anticancer activity of sclerophytin-inspired hydroisobenzofurans” (Bioorg Med Chem Lett, 2009)
